RGS4 inh – RGS4 inhibitors, primary screen, cell-based, HEK293 M3R inducible RGS4, calcium flux | actives 0.45% (n = 310,000) | Fluo-4 calcium flux; active compounds read high; triggered by carbachol at its EC20 | Regulator of G-protein signaling 4 (Homo sapiens), P49798 | B-score at 10 µM | AID 463165, 2010;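 active = B-score, a plate-corrected calcium signal, over three deviations above library mean, with baseline fluorescence within five deviations of library mean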;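 note: RGS4 expression induced by doxycycline in cells with stable M3 receptor; B-score is computed from the integrated fluorescence ratio over baseline after carbachol; higher B-score means a larger calcium signal and so more RGS4 inhibition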
Target sequence (P49798 whole entry, looked up): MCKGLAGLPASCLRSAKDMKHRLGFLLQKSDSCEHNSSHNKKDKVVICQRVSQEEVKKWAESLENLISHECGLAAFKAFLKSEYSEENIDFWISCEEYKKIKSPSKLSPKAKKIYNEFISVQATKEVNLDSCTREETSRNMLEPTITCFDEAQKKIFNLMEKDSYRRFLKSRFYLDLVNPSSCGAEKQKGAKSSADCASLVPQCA
MrgX1 antag – antagonists of human MrgX1 receptor, primary screen, HEK293 cells, Fluo-4 calcium flux; Mas-related G-protein coupled receptor member X1 (Homo sapiens), Q96LB2; BAM8-22 antagonism; active compounds read low; B-score at 10 µM; actives 1.3% (n = 310,000);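 active = calcium-response B-score plate-corrected more than 3 library SD below zero, starting fluorescence within 5 deviations, no agonist response on first addition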;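 note: peak minus trough fluorescence over baseline after final BAM8-22 challenge near maximal dose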
Target sequence (Q96LB2 whole entry, looked up): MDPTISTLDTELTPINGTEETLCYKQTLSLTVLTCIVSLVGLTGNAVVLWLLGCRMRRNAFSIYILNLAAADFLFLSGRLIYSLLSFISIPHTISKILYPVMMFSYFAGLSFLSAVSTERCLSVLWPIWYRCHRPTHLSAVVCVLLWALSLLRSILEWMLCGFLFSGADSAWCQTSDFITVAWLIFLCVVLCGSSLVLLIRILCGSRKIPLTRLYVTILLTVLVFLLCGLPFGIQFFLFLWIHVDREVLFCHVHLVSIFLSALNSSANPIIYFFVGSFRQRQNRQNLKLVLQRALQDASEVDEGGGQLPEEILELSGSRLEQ
RGS4 act – RGS4 potentiators or activators, primary screen, cell-based, HEK293 M3R inducible RGS4, calcium flux; carbachol calcium flux Fluo4; active compounds read low; B-score at 10 µM; actives 0.92% (n = 310,000);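 active = B-score of the integrated calcium signal more than 4 SD below the library mean, with starting fluorescence not abnormally high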;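 note: negative B-score means reduced calcium response which marks RGS4 activation or potentiation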
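Assay system: Inducible-RGS4 HEK293 cells carrying M3 receptor | Schedule: Compound preincubation 20 min at room temperature before agonist | Signal: Kinetic calcium fluorescence imaging with Fluo4-AM dye, 2 µM | Read-out basis: B score from integrated fluorescence ratio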
MrgX1 PAM – positive allosteric modulators of MrgX1, primary screen, HEK293 cells, Fluo-4 calcium flux; Mas-related G-protein coupled receptor member X1 (Homo sapiens), Q96LB2; FDSS; active compounds read high; B-score at 10 µM; actives 0.63% (n = 310,000); AID 588675, 2011;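 active = plate-corrected calcium response at least 3 library SD above typical, normal starting fluorescence, not activating the receptor alone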;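 note: compound read alongside a low EC10 to EC30 dose of BAM8-22 agonist; peak minus trough fluorescence over baseline measured at the second addition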
MrgX1 ag – agonists of human MrgX1 receptor, primary screen, HEK293 cells, Fluo-4 calcium flux | Mas-related G-protein coupled receptor member X1 (Homo sapiens), Q96LB2 | Fluo-4 calcium fluorescence, agonist mode; active compounds read high | B-score at 10 µM | actives 0.44% (n = 310,000);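 active = calcium response B-score plate-corrected fluorescence ratio at least 3 library SD, with starting fluorescence B-score inside 5 SD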
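Test system: HEK293 cells stably expressing human MrgX1 receptor; Input: fifteen thousand cells per well; Dosing: compound delivered in addition one of three; Schedule: overnight seeding, then 1 h dark dye loading; Technique: Fluo-4 NW calcium fluorescence; Measure: B-scored fluorescence response ratio; Controls: positive and negative controls per plate.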
MrgX1 ant reconf – MrgX1 receptor antagonists, duplicate retest, confirmation, HEK293 cells, Fluo-4 calcium flux; remaining BAM8-22 calcium response % of control (active compounds read low), % at 10 µM; actives 19% (n = 2,300); BAM8-22 calcium flux; active compounds read low; shares compounds with MrgX1 antag;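 active = remaining agonist calcium response no higher than 100% minus 3 SD of agonist-only control wells, with starting fluorescence near control levels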;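 note: agonist BAM8-22 given at a near maximal EC90 to ECmax level; peak minus minimum fluorescence divided by baseline after agonist addition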
HEK293 Ca flux – nonspecific calcium signal in parental HEK293, confirmation, counter-screen for MrgX1 antagonist project, parental HEK293 cells, Fluo-4 calcium flux | actives 2% (n = 4,000) | Fluo-4 calcium fluorescence, FDSS | shares compounds with MrgX1 antag | fluorescence ratio F(max-min)/F0 at 10 µM | AID 624111, 2012;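 active = duplicate-averaged calcium fluorescence ratio at least three times the standard deviation of buffer wells, a nonspecific response in parental cells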
HEK293 Ca counter – calcium response in parental HEK293 cells, primary screen, counter-screen for MrgX1 allosteric activator project, cell-based, Fluo-4 calcium flux, duplicate; shares compounds with MrgX1 antag; Fluo-4 fluorescence ratio; active compounds read high; fluorescence ratio F(max-min)/F0 at 10 µM; actives 0.4% (n = 4,000);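 active = calcium fluorescence ratio, averaged over duplicates, at least 3 SD of the buffer-well ratio, meaning a nonspecific response in receptor-free cells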;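 note: untransfected parental HEK293 lacking MrgX1 used as counterscreen for MrgX1 allosteric activators; fluorescence change taken during the second addition on a kinetic imager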
HEK293 Ca cntr2 – calcium response in parental HEK293 cells, primary screen, counter-screen for MrgX1 agonist project, cell-based, Fluo-4 calcium flux, duplicate, agonist mode. actives 8.7% (n = 4,000). Fluo-4 calcium fluorescence (FDSS); active compounds read high. fluorescence ratio F(max-min)/F0 at 10 µM. shares compounds with MrgX1 antag;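 active = calcium fluorescence ratio at least three times the spread of buffer wells, meaning a non-specific response in parental cells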
Starred values were filed as active, the others as inactive; i = inactive; · = no result given; ! = a repeat was not active. Shown are actives, neighbours in structure and some others; about 3.5% of the full set was active somewhere.

SMILES	RGS4 inh	MrgX1 antag	RGS4 act	MrgX1 PAM	MrgX1 ag	MrgX1 ant reconf	HEK293 Ca flux	HEK293 Ca counter	HEK293 Ca cntr2
Cc1ccc(C(=O)NC(=S)Nc2ccc(N3CCOCC3)cc2)c(C)c1	i	-5.4*	i	i	i	i	i	i	i
Cc1ccccc1Nc1c([N+](=O)[O-])cncc1[N+](=O)[O-]	i	i	i	i	i	·	·	·	·
CCC(C)Sc1nc2c(cnn2-c2ccccc2)c(=O)[nH]1 (centres undefined)	i	-4.9*	i	i	i	i	i	i	i
O=c1c2ccccc2nc(/C=C/c2cc(Br)ccc2O)n1CCO	i	i	i	i	i	·	·	·	·
COc1ccc(C2=NS(=O)(=O)N(C)C(C(=O)N3CCOCC3)=C2)cc1OC	i	i	i	i	i	·	·	·	·
O=C(NCCC1CCCCN1S(=O)(=O)c1ccc(F)cc1)C(=O)NCC1CCCO1 (centres undefined)	i	-6*	i	i	i	i	i	i	i
COC(=O)c1c(NC(=O)c2ccco2)sc(C)c1C	i	-7.7*	i	i	i	81%*	i	i	i
Cn1c(=O)c2c(SCC(=O)N3CCCC3)nc(-c3ccccc3)nc2n(C)c1=O	i	-6*	i	i	i	i	i	i	i
O=C(NCc1ccco1)C1CCCN1C(=O)Nc1ccccc1Cl (centres undefined)	i	-12*	i	i	i	i	i	i	i
O=C(CC1S/C(=N/N=C/c2ccco2)NC1=O)Nc1cccc(Cl)c1Cl (centres undefined)	i	i	i	i	i	·	·	·	·
CCOC(=O)Cc1csc(NC(=O)Nc2cccc(Cl)c2)n1	i	-7.4*	i	i	i	i	i	i	i
COc1ccc(C(CNC(=O)c2ccc(-c3ccccc3Cl)o2)N2CCOCC2)cc1 (centres undefined)	i	i	i	i	i	·	·	·	·
O=c1cc(-c2ccc(C3CCCCC3)cc2)[nH][nH]1	i	i	i	i	i	·	·	·	·
COc1ccc(-c2csc(NC(=O)c3nc(-c4ccccc4)oc3C)n2)cc1	i	i	i	i	i	·	·	·	·
C#CCNC(=O)C1=C[C@H](c2ccc(C(F)(F)F)cc2)[C@@H](CCCO)[C@H](OCC)O1	i	i	i	i	i	·	·	·	·
O=C(O)Cn1nnnc1-c1ccc(F)cc1	i	-5.6*	i	i	i	i	i	i	i
Cc1ccc(NS(=O)(=O)c2c(C)nc3sccn3c2=O)c(C)c1	i	i	i	i	i	·	·	·	·
COc1cc(C)c(NC(=S)Nc2ccc(Cl)c(Cl)c2)cc1OC	i	-5.3*	i	i	i	66%*	i	i	i
O=c1cc(N2CCCCC2)nc2n1CCCS2	i	-5.4*	i	i	i	i	i	i	i
O=C(COc1ccc(S(=O)(=O)N2CCOCC2)cc1)N1CCN(c2ccccc2)CC1	i	i	i	i	i	·	·	·	·
Cc1ccc(S(=O)(=O)N(CC(=O)Nc2ccccc2C(=O)O)c2cccc(Cl)c2C)cc1	i	-7.1*	i	i	i	i	i	i	i
O=C(NCCc1ccco1)C(=O)NCC1CCCN1S(=O)(=O)c1ccccc1 (centres undefined)	i	-5.1*	-7.3*	i	i	i	i	i	i
COc1cc(S(=O)(=O)NCCCN2CCOCC2)ccc1-n1cnnn1	i	i	i	i	i	·	·	·	·
O=C(CCl)Nc1cccc(Oc2cnccn2)c1	i	i	i	i	i	·	·	·	·
Nc1nnnn1/N=C/C=C/c1ccccc1	i	i	i	i	i	·	·	·	·
SMILES	RGS4 inh	MrgX1 antag	RGS4 act	MrgX1 PAM	MrgX1 ag	MrgX1 ant reconf	HEK293 Ca flux	HEK293 Ca counter	HEK293 Ca cntr2
Cc1ccc(CC(=O)NCc2ccc(F)cc2)cc1	i	-5*	i	i	i	i	i	i	i
O=C(Nc1nnc(SCCN2CCOCC2)s1)C1CC(=O)N(c2ccc(F)cc2)C1 (centres undefined)	i	i	i	i	i	·	·	·	·
COc1cccc2cc(C(=O)C3=C(O)C(=O)N(c4cc(C)on4)C3c3cccs3)oc12 (centres undefined)	i	-5.1*	i	i	i	i	i	i	i
Cc1nn(C)c(-c2n[nH]c(=S)n2-c2ccccc2)c1Cl	i	-4.7*	i	i	i	i	i	i	i
CCOc1ccccc1NC(=O)CSc1ccc(-c2ccco2)nn1	i	i	i	i	i	·	·	·	·
Cc1ccc(S(=O)(=O)NC(C)(C)CSc2ncccn2)cc1	i	-9.9*	i	i	i	i	i	i	i
Cc1ccc2[nH]c(-c3cccc(F)c3)cc(=O)c2c1	i	-4.6*	i	i	i	i	i	i	i
c1ccc(-c2ccccc2-c2nc(-c3ccncc3)no2)cc1	i	-4.7*	i	i	i	i	i	i	i
Cc1cc2c3nonc3ccc2n1-c1ccccc1	i	-5.2*	i	i	i	84%*	i	i	i
